NR2E3 ag-1 – NR2E3 agonists in two-hybrid cells, primary screen, cell-based, luminescence, CHO-S, Gal4-NCOR/VP16-NR2E3; Photoreceptor-specific nuclear receptor (Homo sapiens), Q9Y5X4; luciferase; inhibition of corepressor binding, % at 3.98 µM; 360,000 compounds, 0.35% hits;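 active = inhibition above the mean of all tested compounds plus 3 SD, cut at about 70% in these data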;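 also: 0% = DMSO with NR2E3 transfected cells and 100% = cells lacking NR2E3 construct; higher means lower luciferase signal from less NR2E3 corepressor binding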
GalR3 antag – GalR3 antagonists in HEK293 cells, primary screen, cell-based, fluorescence readout. HEK293 GalR3-CNG cAMP membrane potential fluorescence; galR3 body fused to GalR1 C-terminus. Galanin receptor type 3 (Homo sapiens), O60755. 360,000 compounds, 0.44% hits. inhibition, % at 3 µM. AID 651719, 2012;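 active = inhibition above the screen-wide average plus 3 SD, cut at about 13% in these data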;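 also: forskolin and galanin both at EC90 stimulate the cells; cAMP rise reported by CNG channel membrane potential dye signal; 0% = forskolin plus galanin with DMSO and 100% = forskolin alone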
Target sequence (O60755 1-299 limits assumed): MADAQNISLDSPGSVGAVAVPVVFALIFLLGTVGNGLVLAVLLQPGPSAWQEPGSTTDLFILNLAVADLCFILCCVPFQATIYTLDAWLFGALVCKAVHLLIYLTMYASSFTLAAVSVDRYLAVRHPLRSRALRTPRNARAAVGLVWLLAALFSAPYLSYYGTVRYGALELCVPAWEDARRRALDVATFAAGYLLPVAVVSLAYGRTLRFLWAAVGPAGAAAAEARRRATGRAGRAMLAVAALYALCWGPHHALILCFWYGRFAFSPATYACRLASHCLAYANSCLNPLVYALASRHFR
NR2F2 inh – NR2F2 transcriptional activity inhibitors, primary screen, cell-based, luciferase reporter, HEK293T, luminescence | COUP transcription factor 2 (Homo sapiens), P24468 | HEK293T NGFI-A luciferase reporter | inhibition, % at 8.6 µM | 370,000 compounds, 0.7% hits | AID 686940, 2013;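 active = inhibition above a per-plate cutoff, mean inhibition of test wells between control levels plus 3 SD, cut at about 38% in these data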;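 also: cells cotransfected with COUP-TFII expression vector driving the NGFI-A reporter; 0% = median of COUP-TF2 test wells and 100% = reporter-only cells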
Target sequence (P24468 whole entry, looked up): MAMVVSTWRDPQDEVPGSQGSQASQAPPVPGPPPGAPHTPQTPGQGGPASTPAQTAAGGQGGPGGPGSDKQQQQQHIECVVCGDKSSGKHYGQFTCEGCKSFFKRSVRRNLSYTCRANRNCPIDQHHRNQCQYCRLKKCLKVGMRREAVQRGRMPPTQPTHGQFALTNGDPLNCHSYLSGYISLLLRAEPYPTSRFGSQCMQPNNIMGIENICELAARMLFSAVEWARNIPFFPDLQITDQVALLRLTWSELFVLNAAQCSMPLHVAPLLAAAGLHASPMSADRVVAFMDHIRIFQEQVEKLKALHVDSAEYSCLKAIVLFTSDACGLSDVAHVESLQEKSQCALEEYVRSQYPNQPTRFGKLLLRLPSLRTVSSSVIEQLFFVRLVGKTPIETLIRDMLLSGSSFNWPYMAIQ
SMARCA2 activ – SMARCA2 (BRM) function activators, primary screen, cell-based, luminescence, high throughput | MG213 cells, MMTV-luciferase reporter, dexamethasone, overnight | AID 652017, 2013 | activation, % at 9.1 µM | 370,000 compounds, 1% hits; in the data active = activation above about 7.8%;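 also: 0% = vehicle wells and 100% = reference activator wells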
NR2E3 ag-2 – inhibitors of NR2E3-RetCOR corepressor binding, primary screen, NR2E3 agonist project, biochemical, TR-FRET, GST-NR2E3, biotin-RetCOR. inhibition of corepressor binding, % at 4.78 µM. Photoreceptor-specific nuclear receptor (Homo sapiens), Q9Y5X4. AID 2300, 2010. 320,000 compounds, 0.12% hits. 1536-well;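 active = percent inhibition above the cutoff of mean plus 3 SD of all tested compounds, set per screening campaign, cut at about 20% in these data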;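 also: 0% = DMSO wells and 100% = biotin wells as full block of FRET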
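Material: NR2E3–RetCOR corepressor complex / Incubation: Compound–protein incubation for 5 h at 4 °C / Dosing: compound at 4.8 µM, single dose / Detection: time-resolved FRET / Benchmarks: high control biotin, low control 0.6% DMSO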
SMARCA2 act conf – SMARCA2 (BRM) function activators, confirmation, cell-based, luminescence, triplicate; shares compounds with SMARCA2 activ; MG213 cells, MMTV-luciferase with dexamethasone, overnight; MG213 cells expressing E1A, Rb sequestered; DMSO wells 0%, reference activator 100%; activation, % at 9.1 µM; 3,500 compounds, 30% hits; AID 652260, 2013;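 active = activation above its plate's cutoff, the mean activation of tested wells plus 3 SD, cut at about 7.9% in these data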
GAL4-VP16 Luc – GAL4-VP16 luciferase reporter activation, counter-screen for SMARCA2 (BRM) activator project, cell-based, pG5luc, luminescence, high throughput | shares compounds with SMARCA2 activ | HEK293 GAL4-VP16 pG5luc reporter; scaled: DMSO wells 0%, SAHA wells 100% | activation, % at 9.1 µM | 3,500 compounds, 41% hits | AID 686939, 2013;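 active = activation above the solvent-only control well mean plus 3 SD, averaged across control plates, cut at about 5.2% in these data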
The depositor's hits bear a star; · = no result shown. Compounds with a hit are over-represented: about 2.2% of the library has one in this group of screens.

SMILES | NR2E3 ag-1 | GalR3 antag | NR2F2 inh | SMARCA2 activ | NR2E3 ag-2 | SMARCA2 act conf | GAL4-VP16 Luc
Cc1ccn2c(Nc3ccc4c(c3)OCO4)c(-c3ccccn3)nc2c1 | 43 | -1 | -3 | 1 | -8 | · | ·
Cc1ccc(Cn2cc(CN(C3CC3)S(=O)(=O)c3ccccc3Br)nn2)cc1 | · | · | -4 | -3 | · | · | ·
COc1cccc(C(=O)N2CCN(C(=O)c3cccc4ccccc34)CC2)c1OC | -8 | 0 | 6 | 0 | -2 | · | ·
O=C(NCCC1=CCCCC1)C1CCCN(S(=O)(=O)c2cccc3cccnc23)C1 (centres undefined) | 33 | -1 | 21 | 10* | 4 | -5 | -1
OC1CCCN(Cc2ccc3ccc4cccc5ccc2c3c45)C1 (centres undefined) | -70 | -7 | -25 | 11* | 2 | 25* | 1
CCOC(=O)c1c(NC(=O)c2ccccc2N(C)S(=O)(=O)c2ccccc2)sc2c1CCCC2 | -49 | 0 | 5 | -3 | 2 | · | ·
Cc1ccn2c(NC3CCCC3)c(-c3ccncc3)nc2c1 | 0 | -1 | -13 | 0 | -4 | · | ·
Cc1cccc(Cn2cc(CN3CC(N(C)CCCOC(=O)c4cc(C)cc(C)c4)CS3(=O)=O)nn2)c1 (centres undefined) | · | · | 33 | -1 | · | · | ·
Cc1nc(SCC(=O)O)c2oc3ccccc3c2n1 | -6 | -5 | -13 | 2 | -1 | · | ·
CCN1CCCC1CNC(=O)c1ccc2c(c1)NC(=O)/C(=C\c1ccc(OC)c(OC)c1)S2 (centres undefined) | -37 | -4 | 5 | 8.6* | -1 | 12* | 0
COc1ccc(NC(=O)N2CCC(c3nc4ccc(Cl)cc4[nH]3)CC2)cc1OC | · | · | -4 | -3 | · | · | ·
COC(=O)[C@]12C[C@H](CC(=O)N3CCCCC3)C(=O)N(Cc3cccc4ccccc34)C1=C[C@H](C(C)(C)C)O[C@@H]2C | · | · | 12 | -2 | · | · | ·
CC(C)(O)[C@H]1Cc2cc3ccc(=O)oc3cc2O1 | -84 | -13 | -24 | 9.1* | 3 | 11* | 6.2*
O=C(Nc1cnc2sccn2c1=O)c1ccccc1Cl | -93 | 0 | -55 | 8.0* | -1 | 15* | 11*
CCCCCCC(=O)NC1CCCCN(Cc2cccc(Cl)c2)C1=O (centres undefined) | · | · | 0 | 4 | · | · | ·
O=C(NC1CCCCCC1)c1cc2ccccc2oc1=O | 4 | -12 | -53 | 8.9* | 3 | 6 | 12*
COc1ccc(-c2cc(NC(=O)Cc3c[nH]c4ccccc34)ccc2Nc2cccnc2)c(OC)c1 | · | -7 | -13 | -1 | · | · | ·
O=C(Nc1cccc(Cl)c1)O[C@@H]1CC[C@@]23CCCN2C(=O)CCC[C@H]3C1 | · | · | -6 | · | · | · | ·
O=C(O)c1ccc(/C=N/Nc2ccc(F)cc2F)cc1 | -80 | -4 | -30 | 11* | -3 | 6 | 5
Fc1ccccc1-c1nc(-c2ccc(Cl)cc2)no1 | -41 | -2 | -35 | 8.0* | 5 | 13* | 9.7*
Cc1ccc(N(C(=O)c2csnn2)C(C(=O)NC2CCCC2)c2cccnc2)cc1 (centres undefined) | -15 | -7 | -12 | 8 | 0 | · | ·
COc1ccccc1NC(=O)c1c[nH]c2ccccc12 | -68 | -9 | -11 | 10* | -5 | 4 | 4
O=C(/C=C/Nc1ccc(F)cc1)c1cccs1 | -122 | -5 | -13 | 8.8* | 1 | 11* | 14*
CCCc1nc(-c2cc3ccc(C)cc3[nH]c2=O)no1 | -30 | -3 | -12 | 9.2* | 0 | -1 | 2
O=C(Nc1ccc(NC(=O)c2ccccc2Cl)c(Cl)c1)c1ccccn1 | · | · | -60 | · | · | · | ·
SMILES | NR2E3 ag-1 | GalR3 antag | NR2F2 inh | SMARCA2 activ | NR2E3 ag-2 | SMARCA2 act conf | GAL4-VP16 Luc
O=C(C1CCCN1S(=O)(=O)c1ccccc1[N+](=O)[O-])N1CCN(c2ccccc2)CC1 (centres undefined) | · | · | -2 | -5 | · | · | ·
CC(C)CNC(=O)OCc1cn(Cc2ccccc2Cl)nn1 | · | · | 3 | -2 | · | · | ·
C=CCN1[C@H](Cc2ccccc2)COc2cccc(N3CCCC3)c2S1(=O)=O | · | · | -4 | 0 | · | · | ·
O=C(Cn1cncn1)N/N=C/c1cccc(Cl)c1 | -24 | -3 | -6 | 8.3* | -1 | 1 | -1
COC(=O)[C@]12C[C@H](CC(=O)N3CCN(C(=O)c4ccco4)CC3)C(=O)N(CCc3ccc(OC)c(OC)c3)C1=C[C@H](C(C)C)O[C@@H]2C1CC1 | · | · | 5 | 2 | · | · | ·
CCOC(=O)N1CCN(C(=O)C[C@H]2C[C@@]3(C(=O)OC)C(=C[C@H](COCc4ccccc4)O[C@@H]3C)N(Cc3ccco3)C2=O)CC1 | · | · | 15 | -2 | · | · | ·
O=C(Nc1nc(-c2ccccc2)cs1)C1CCCN(S(=O)(=O)c2cccc([N+](=O)[O-])c2)C1 (centres undefined) | 7 | -7 | 17 | -4 | 3 | · | ·
CCC(OCC(O)CN1CCN(CCN2C(=O)c3cccc4cccc(c34)C2=O)CC1)c1ccccc1 (centres undefined) | -11 | -5 | 15 | 9.4* | -3 | 1 | 5
Cc1nn(Cc2c(F)c(F)c(F)c(F)c2F)c(C)c1NC(=O)c1cccc(COc2ccccc2Cl)c1 | -186 | -2 | -52 | 13* | 2 | 4 | 13*
O=c1c2ccccc2n(Cc2ccno2)n1[C@@H](Cc1ccccc1)Cn1cc(-c2ccc(-c3ccccc3)cc2)nn1 | · | · | 18 | -6 | · | · | ·
Cc1ccc(C#N)c(SCC(=O)Nc2nccs2)n1 | -208 | -6 | -56 | 14* | -4 | 6 | 4
Cc1ccc(NC(=O)c2ccc(OC(=O)C(C)Oc3ccc(Cl)cc3C)cc2)cc1 (centres undefined) | -49 | 3 | -6 | 11* | 1 | 8.0* | 1
CN1CCCN(S(=O)(=O)c2ccc3c(c2)CCC(=O)N3)CC1 | · | · | 9 | -1 | · | · | ·
O=C(N/N=C/c1cc2ccccc2[nH]1)c1ccccc1Cl | -40 | -7 | -8 | 8.2* | -1 | -2 | 0
C=CCNC(=O)CN(C(=O)Cc1ccc(Cl)nc1)c1cccc(Br)c1 | · | · | 9 | -2 | · | · | ·
CCSc1nnc(CCNC(=O)OC(C)(C)C)o1 | 3 | -2 | -3 | 9.5* | -2 | -2 | 0
CCOc1ccccc1NC(=O)c1cnc2n(c1=O)CCS2 | -8 | -3 | -2 | 8 | 0 | · | ·
O=C(CSc1nnc(-c2cccnc2)n1-c1ccccc1)Nc1ccc(OCc2ccccc2)cc1 | · | · | -2 | -5 | · | · | ·
CCCn1c(CN(C)Cc2ccccc2)nc2c1c(=O)n(C)c(=O)n2C | 21 | -3 | 24 | -3 | 0 | · | ·

From PubChem BioAssay
